The record followed here is ChEMBL document CHEMBL1136807, “CC-1065 analogues bearing different DNA-binding subunits: synthesis, antitumor activity, and preliminary toxicity study” (J Med Chem, 2003).

Experiment [1] relates to L1210. As to the kind of experiment: Compound was tested in vitro against L1210 leukemia cells. It counts as functional, cell-based. As to conditions: Mus musculus. In short, it runs like this:
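L1210 murine leukemia cells exposed to drug for 48 h; IC50 reported in nM.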

Experiment [2] deals with Mus musculus. As to the kind of experiment: Days until first mouse died treated with 100 […] compound; no death. It counts as functional, organism-based.
Experiment [3] concerns Mus musculus. Put plainly: Increase in life span of mice bearing L1210 leukemia after administration of 620 […] compound. It counts as functional. In short, it runs like this:
(§1)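 In vivo antitumor test in mice bearing L1210 leukemia, read out as increase in life span (ILS). Body weight was monitored. The optimal dose was defined as the dose giving the best antitumor efficacy with body weight loss ≤15%.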

The subject of experiment [4] is Mus musculus. As to the kind of experiment: Increase in life span of mice bearing L1210 leukemia after administration of 298 […] compound. It counts as functional. In short, it runs like this:
as §1

For experiment [5], the system named is Mus musculus. Put plainly: Increase in life span of mice bearing L1210 leukemia after administration of 498 […] compound. It counts as functional. In a few lines:
as §1

The test system of experiment [6] is Mus musculus. As to the kind of experiment: Number of mice bearing L1210 leukemia that survived after 30 days, after administration of 298 […] compound. It counts as functional. In a few lines: as §1
Experiment [7] deals with Mus musculus. Put plainly: Number of mice bearing L1210 leukemia that survived after 30 days, after administration of 620 […] compound. It counts as functional. In a few lines:
as §1

Experiment [8] relates to Mus musculus. As to the kind of experiment: Number of mice surviving on day 180 treated with 100 […] compound; 8/8. It counts as functional, organism-based.
For experiment [9], the system named is Mus musculus. As to the kind of experiment: Weight change in mice bearing L1210 leukemia after administration of 298 […] compound. It counts as functional.
For experiment [10], the system named is Mus musculus. As to the kind of experiment: Weight change in mice bearing L1210 leukemia after administration of 498 […] compound. It counts as functional.
For experiment [11], the system named is Mus musculus. Put plainly: Weight change in mice bearing L1210 leukemia after administration of 620 […] compound. It counts as functional.
Experiment [12] has as its system Mus musculus. As to the kind of experiment: Number of mice bearing L1210 leukemia that survived after 30 days, after administration of 498 µg/kg compound.
For experiment [13], the system named is Mus musculus. As to the kind of experiment: Increase in life span of mice bearing L1210 leukemia after administration of 100 […] compound. It counts as functional. In short, it runs like this: as §1
For experiment [14], the system named is Mus musculus. As to the kind of experiment: Increase in life span of mice bearing L1210 leukemia after administration of 67 […] compound. It counts as functional. In a few lines: as §1
Experiment [15] deals with Mus musculus. As to the kind of experiment: Increase in life span of mice bearing L1210 leukemia after administration of 45 […] compound. It counts as functional. In short, it runs like this: as §1
The test system of experiment [16] is Mus musculus. As to the kind of experiment: Number of mice bearing L1210 leukemia that survived after 30 days, after administration of 100 […] compound. It counts as functional. In a few lines: as §1
The subject of experiment [17] is Mus musculus. As to the kind of experiment: Number of mice bearing L1210 leukemia that survived after 30 days, after administration of 67 […] compound. It counts as functional. In a few lines:
as §1

The test system of experiment [18] is Mus musculus. Put plainly: Weight change in mice bearing L1210 leukemia after administration of 100 […] compound. It counts as functional.
Experiment [19] relates to Mus musculus. Put plainly: Weight change in mice bearing L1210 leukemia after administration of 45 […] compound. It counts as functional.
The subject of experiment [20] is Mus musculus. As to the kind of experiment: Weight change in mice bearing L1210 leukemia after administration of 67 […] compound. It counts as functional.
Experiment [21] has as its system Mus musculus. As to the kind of experiment: Number of mice bearing L1210 leukemia that survived after 30 days, after administration of 45 µg/kg compound.
For experiment [22], the system named is Mus musculus. Put plainly: Days until first mouse died treated with 100 […] compound. It counts as functional. In short, it runs like this: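 Delayed-toxicity study in non-tumor-bearing BDF1 mice: single ip dose given on day 0, then animals observed for up to 180 days. Recorded the day the first mouse died and the number of mice alive on day 180, with 6–8 mice per group.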

In experiment [23] the test system is Mus musculus. As to the kind of experiment: Number of mice surviving on day 180 treated with 100 […] compound; 5/8. It counts as functional, organism-based.

A word on the IC50: it is the concentration that gives 50% inhibition. In experiment [1], `COc1cccc2c1C(=O)c1c(O)c3c(c(O)c1C2=O)C[C@@](O)(C(=O)CO)C[C@@H]3O[C@H]1C[C@H](N)[C@H](O)[C@H](C)O1` [DOXORUBICIN] had an IC50 of 179 nM. This counts as sub-micromolar.
A word on the ILS: it is how much longer treated animals lived than controls. A higher ILS goes with a large benefit in survival. For `O=C(Nc1ccc2[nH]c(/C=C/C(=O)N3CC(CCl)c4c3cc(O)c3ccccc43)cc2c1)c1cc2ccccc2[nH]1` (racemic), the IC50 in experiment [1] was 1 nM. Further, in experiment [2], the Days result is “No death”. The same compound had an ILS at 620 mg/kg in experiment [3] of 147%. Besides, the ILS at 298 mg/kg in experiment [4] turned out to be 157%. The compound also gave an ILS at 498 mg/kg in experiment [5] of 231%. In addition, the figures for the Survivors in experiment [6], in experiment [7] and in [12] were 0, 0 and 1, respectively. Also, the No. of mice result in [8] is “Mice surviving 8/8”. Besides, the Weight change in experiment [9] is given as 0%; in experiment [10], 0%; in experiment [11] it was -13%.
Compound `O=C(Nc1ccc2[nH]c(C(=O)N3CC(CCl)c4c3cc(O)c3ccccc43)cc2c1)c1cc2cc([N+](=O)[O-])ccc2o1` (racemic) registered an IC50 in experiment [1] of 0.44 nM. In experiment [13], this compound displayed an ILS at 100 mg/kg of 173%. In addition, the Days entry in experiment [2] was “No death”. The compound further displayed an ILS at 67 mg/kg in experiment [14] of 147%. The compound further registered an ILS at 45 mg/kg in experiment [15] of 120%. The Survivors in experiment [16], in [17] and in experiment [21] was 0 each time. For the same compound, the No. of mice entry in experiment [8] is listed as “Mice surviving 8/8”. Moreover, the Weight change in experiment [18] is reported as -5%; in [19], 2%; in experiment [20] it was -2%.
The compound `COc1ccc2[nH]c(C(=O)Nc3ccc4[nH]c(C(=O)N5CC(CCl)c6c5cc(O)c5ccccc65)cc4c3)cc2c1` (racemic) displayed an IC50 in [1] of 5.7 nM. Further, in experiment [13], the ILS at 100 mg/kg was determined as 53%. The same compound yielded a Days in [22] of 35. In addition, the ILS at 67 mg/kg in [14] came to 93%. In [15], this compound gave an ILS at 45 mg/kg of 93%. The Survivors in [16], in experiment [17] and in experiment [21] was 0 in each case. The No. of mice result in [23] is “Mice surviving 5/8”. In addition, the Weight change in experiment [18] is reported as -15%; in [19], 2%; in experiment [20], 3%.
The compound `CC(=O)Nc1ccc2[nH]c(C(=O)Nc3ccc4[nH]c(C(=O)N5CC(CCl)c6c5cc(O)c5ccccc65)cc4c3)cc2c1` (racemic) yielded an IC50 in [1] of 2.5 nM.
